According to ChEMBL document CHEMBL1123861, “Antitumor agents. 89. Psychorubrin, a new cytotoxic naphthoquinone from Psychotria rubra and its structure-activity relationships” (1987):
≈ marks a conversion by molar mass, not a printed value.

System: KB
Experiment: Evaluated for cytotoxicity in the KB cell culture assay
Type: functional
Conditions: Homo sapiens, read-out: ED50 (the source's name)
Outline: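 Cytotoxicity screen per NIH protocol. 10^4 tumor cells grown in MEM with 10% fetal calf serum; penicillin and streptomycin given on day 3. Drug tested at 0.1 to 20 µg/mL (N = 4). Viable cells counted by trypan blue exclusion and expressed as % of the 0.05% Tween 80-water control. ED50 estimated from a semi-log plot of concentration vs % viable cells.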

Structure (SMILES) | EC50
O=C1C2=C(OCC=C2)C(=O)c2ccccc21 | 0.4 µg/mL (≈ 1.88 µM)
C/C=C/C1=C(OC(=O)CC)C(=O)c2ccccc2C1=O | 6.5 µg/mL (≈ 24 µM)
C/C=C/C1=C(O)C(=O)c2ccccc2C1=O | 14 µg/mL (≈ 65.4 µM)
O=C1C2=C(CC(O)OC2)C(=O)c2ccccc21 (stereo not drawn) | 3 µg/mL (≈ 13 µM)
O=C1C2=C(OC(Cl)CC2)C(=O)c2ccccc21 (stereo not drawn) | 9.3 µg/mL (≈ 37.4 µM)
CC(=O)c1cc2c(o1)C(=O)c1ccccc1C2=O [NAPABUCASIN] | 1 µg/mL (≈ 4.16 µM)
C/C=C/C1=C(OC(=O)c2ccccc2)C(=O)c2ccccc2C1=O | 5.1 µg/mL (≈ 16 µM)
C/C=C/C1=C(OC(C)=O)C(=O)c2ccccc2C1=O | 5.1 µg/mL (≈ 19.9 µM)
O=C1C2=C(OC(O)CC2)C(=O)c2ccccc21 (stereo not drawn) | 20 µg/mL (≈ 86.9 µM)
CC(C)=CCC1=C(O)C(=O)c2ccccc2C1=O [LAPACHOL] | 4.4 µg/mL (≈ 18.2 µM)
COC1CCC2=C(O1)C(=O)c1ccccc1C2=O (stereo not drawn) | 11 µg/mL (≈ 45 µM)
Cc1cc2c(o1)-c1ccccc1C(=O)C2=O | 0.6 µg/mL (≈ 2.83 µM)
C=C/C=C1/C(=O)C(=O)c2ccccc2C1=O | 0.4 µg/mL (≈ 1.88 µM)
CC(=O)OC1CCC2=C(O1)C(=O)c1ccccc1C2=O (stereo not drawn) | 10 µg/mL (≈ 36.7 µM)
CC(=O)OC1CC2=C(CO1)C(=O)c1ccccc1C2=O (stereo not drawn) | 5 µg/mL (≈ 18.4 µM)
O=C1C2=C(OCCC2)C(=O)c2ccccc21 | 8 µg/mL (≈ 37.3 µM)
CC(O)c1cc2c(o1)C(=O)c1ccccc1C2=O (stereo not drawn) | 2 µg/mL (≈ 8.26 µM)
Cc1cc2c(o1)C(=O)c1ccccc1C2=O | 0.3 µg/mL (≈ 1.41 µM)
